S100A4 inh HTS: inhibitors of human S100A4 binding to myosin IIA peptide. S100A4/TAMRA-MyoIIA peptide fluorescence polarization. inhibition, % at 10.7 µM. actives 0.14% (n = 360,000). AID 652163;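 active means mean inhibition of at least 70% across replicates, with every replicate also reaching that level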
Target sequence (P26447 whole entry, looked up): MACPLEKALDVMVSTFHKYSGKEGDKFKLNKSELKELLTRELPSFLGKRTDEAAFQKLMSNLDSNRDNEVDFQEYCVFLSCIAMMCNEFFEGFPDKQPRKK
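incubation = readout 5 min after mixing, signal stable up to 60 min | system = S100A4 monomer protein | buffer or medium = HEPES pH 7.2 with CaCl2, KCl, NaCl, DTT, Triton | benchmarks = neutral control DMSO, positive control TFP | also added = fluorescent myosin IIA peptide, 5 nM | compound dosing = one concentration per compound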
E-sel inducer: induces E-selectin expression in human endothelial cells; P16581; HUVEC E-selectin immunofluorescence imaging; normalized: neutral wells 0, TNF-alpha wells 100; activation, % at 7.58 µM; actives 0.37% (n = 260,000); AID 686992;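 active means mean E-selectin-positive cell signal at least 10% of the positive control, reached in at least 60% of replicates, without over 20% cell loss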
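Read-out: % PE-positive cells | Test system: HUVEC | Doses: One compound dose added by pin transfer | Buffer or medium: EGM-2 over gelatin coat | Signal: Immunofluorescence imaging | Benchmarks: TNF-alpha, DMSO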
HIV Env fusion: blocks HIV Env-driven cell-cell fusion. HeLa-JRFL Env/CEM21 cell fusion, luciferase. inhibition, % at 12.3 µM. actives 1.1% (n = 360,000);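 active means mean replicate inhibition score of at least 50 and every replicate individually at or above 50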;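 further: 0% = plate neutral controls and 100% = maraviroc near 300 nM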
CFTR F508del cor: correctors of CFTR F508del function in bronchial epithelial cells; CFBE cells, YFP halide quenching; stimulated with forskolin plus potentiator P3; % fluorescence drop versus neutral controls; activity (quench increase), % at 7.58 µM; actives 0.36% (n = 350,000); AID 720511;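 active means mean added fluorescence quench of at least 8% versus neutral control, with both replicates also reaching 8%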;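 further: cells transiently co-express mutant CFTR-F508del with the halide-sensitive YFP; corrector assay measuring rescue of mutant channel to the surface after 24 h compound exposure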
FGF22 binding: shifts melting point of recombinant human FGF22 | recombinant FGF22 thermal shift, SYPRO orange fluorescence; percent of sucrose octasulfate shift, DMSO zero | activity (Tm shift, normalised), % at 9.99 µM | actives 1.5% (n = 340,000) | Q9HCT0;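 active means mean Tm shift, scaled 0 neutral to 100 positive control, at about 1.3% or above, every replicate too, limit read from the data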
Target sequence (Q9HCT0 whole entry, looked up): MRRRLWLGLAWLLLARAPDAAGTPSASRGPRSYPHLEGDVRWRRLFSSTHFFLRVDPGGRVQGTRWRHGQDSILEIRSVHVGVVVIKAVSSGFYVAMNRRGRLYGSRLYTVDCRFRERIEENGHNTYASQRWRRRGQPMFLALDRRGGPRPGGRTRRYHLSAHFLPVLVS
* marks the source's active call; other numbers are inactive results; . = no result shown; [ ] = remark or other dose. Sampled rows, rich in hits. Any-hit rate of the full collection: about 2.7%.

SMILES	S100A4 inh HTS	E-sel inducer	HIV Env fusion	CFTR F508del cor	FGF22 binding
C[C@@H]1CN([C@@H](C)CO)C(=O)c2cc(NC(=O)Cn3cnnn3)ccc2O[C@H]1CN(C)Cc1ccc2c(c1)OCO2	.	0	.	.	.
Cc1ccc(S(=O)(=O)Nc2ccc3c(c2)C(=O)N([C@H](C)CO)C[C@@H](C)[C@H](CN(C)Cc2ccc(Cl)c(Cl)c2)O3)cc1	1	-1	.	1	-1
Fc1ccc(CCNC(=S)Nc2ccc(F)c(Cl)c2)cc1	-2	4	-8	-4	1.9*
C[C@@H]1CN([C@H](C)CO)C(=O)c2cccc(NC(=O)c3ccncc3)c2O[C@@H]1CN(C)Cc1ccc(C(=O)Nc2ccccc2N)cc1	11	58*	-25[16.7 µM]	0	0
COC(=O)CSc1nnc(-c2ccc3c(c2)OCO3)n1C	.	.	-36	.	.
CCOc1ccc2ncc(S(=O)(=O)c3ccc(C)cc3)c(N3CCC4(CC3)OCCO4)c2c1	-2	140*	21	.	-1
C[C@H](CO)N1C[C@H](C)[C@H](CN(C)Cc2ccncc2)Oc2c(NC(=O)C3CC3)cccc2C1=O	126*	-1	-8[16.7 µM]	0	-1
Cn1cnnc1Sc1ccc(C(=O)OCC(=O)NCC(F)(F)F)cc1[N+](=O)[O-]	9	0	3	2	0
COc1ccc(CC2(c3ccccc3)NC(=O)NC2=O)cc1 (stereo not given)	0	0	-1	0	43*
CC1=CC2=NC(=O)CC(C)(C(=O)N(CC(=O)NC3CCCC3)Cc3ccccc3)N2C=C1 (stereo not given)	2	41*	-1	-3	0
CC1CC(C)(C)NC(=S)N1CC(=O)NCc1ccc2c(c1)OCO2 (stereo not given)	-5	1	-5	4	43*
COc1ccc(-c2ccnc3ncnn23)cc1	3	.	-7	-2	43*
CCOC(=O)C1=C(C)NC(=S)NC1C (stereo not given)	-1	.	-18	-1	44*
C=CC[C@@H](CC(=O)N(CCO)Cc1ccccc1)C(=O)NC[C@@H](OC(=O)[C@@H](CC=C)Cc1ccc(F)cc1)c1ccccc1	-14	0	26	2	0
CCN1C(=O)C(=O)c2cc(C)ccc21	37	0	-17	3	0
CCOC(=O)N1CCN(S(=O)(=O)c2ccc(C)cc2)C1c1ccccc1 (stereo not given)	.	.	21	.	.
CCC(=O)N(C)C[C@@H]1Oc2cc(-c3ccc(OC)cc3)ccc2S(=O)(=O)N([C@H](C)CO)C[C@@H]1C	-6	0	3[16.7 µM]	-2	0
CO[C@@H]1CN(C)C(=O)c2ccc(NS(C)(=O)=O)cc2OC[C@@H](C)N(C(=O)NC(C)C)C[C@@H]1C	2	0	.	-1	0
O=C1c2ccccc2C(=O)c2c1cccc2N(CCO)CCO	-7	.	3	13*	0
O=C(Nc1ccc(C(F)(F)F)cc1)N[C@@H]1C=C[C@@H](CC(=O)N2CCCCC2)O[C@H]1CO	31	0	7[16.7 µM]	3	0
C[C@@H]1CN([C@H](C)CO)C(=O)c2cc(NS(=O)(=O)c3cccs3)ccc2O[C@@H]1CN(C)CC1CC1	5	0	0[16.7 µM]	0	0
C[C@@H]1CN([C@H](C)CO)C(=O)c2cc(NC(=O)c3ccncc3)ccc2O[C@@H]1CN(C)C(=O)Nc1ccc2c(c1)OCO2	-4	40*	.	-3	0
FC(F)(F)c1cccc(NC(=S)N2CCN(c3ccccn3)CC2)c1	2	.	8	0	44*
CCOC(=O)C1=C(c2ccccc2)NC(=S)NC1C (stereo not given)	.	.	-113	.	.
O=C(C1CCC1)N1CC[C@@H]2[C@@H](CO)Nc3ccc(C#Cc4ccc(F)cc4)cc3[C@@H]21	43	38*	37[16.7 µM]	4	.
C[C@H](CO)N1C[C@H](C)[C@H](CN(C)Cc2ccc(Cl)c(Cl)c2)Oc2ccc(NS(C)(=O)=O)cc2C1=O	-4	-2	4[16.7 µM]	1	0
COc1ccc(CC(=O)Oc2ccc(C)cc2C)cc1	-9	0	3	-1	0

Source: PubChem BioAssay
